We go through 8 compounds from PMC3690701 (Bioorganic & medicinal chemistry, 2011).

In one data set the target is human Pgp (Homo sapiens, UniProt P08183). The following applies: for logIC50: fitted parameter±standard error, GraphPad Prism, R123 efflux, MDCKII-MDR1.
Data set [1] deals with Pgp/BCRP at the BBB. Description: small-animal PET of [18F]4b in rats before/after unlabelled 1. It counts as in vivo, rat. The following applies: 25 min after tracer injection, scanned 2 h after 1 (5 mg/kg), p=0.0002. The gist of the method: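 Naïve rats were kept under isoflurane (2.5% induction, 1.5–2% maintenance) at about 38°C, with femoral artery and vein catheters. The tracer was given as an i.v. bolus (33±3 MBq) in saline/EtOH/PEG300 (50/15/35). Arterial samples were gamma-counted, and whole-brain TACs were expressed as SUV. Groups were compared by 2-tailed Student's t-test.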

The format of data set [2] is in vivo, rat.
The nature of data set [3]: plasma protein binding by ultrafiltration. The following applies: 30 min at 37°C, n=3. The data set is classed as in vitro ADME, rat. The gist of the method:
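Fresh plasma from naïve rats was incubated with the 18F-labelled tracer for 30 min at 37°C. Bound and free tracer were then separated by ultrafiltration through centrifugal filter devices.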

The subject of data set [4] is Pgp/BCRP at the BBB. The following applies: mouse brain, unlabelled 1 0.1-10 mg/kg i.v.; cited from earlier work.
A further data set has as its system Pgp. The following applies: cited from earlier work.
The subject of the next data set is human BCRP. The following applies: 3H-labelled tariquidar 1 nM, reversed by fumitremorgin C; cited from earlier work.

Sequence of human Pgp (P08183 whole entry): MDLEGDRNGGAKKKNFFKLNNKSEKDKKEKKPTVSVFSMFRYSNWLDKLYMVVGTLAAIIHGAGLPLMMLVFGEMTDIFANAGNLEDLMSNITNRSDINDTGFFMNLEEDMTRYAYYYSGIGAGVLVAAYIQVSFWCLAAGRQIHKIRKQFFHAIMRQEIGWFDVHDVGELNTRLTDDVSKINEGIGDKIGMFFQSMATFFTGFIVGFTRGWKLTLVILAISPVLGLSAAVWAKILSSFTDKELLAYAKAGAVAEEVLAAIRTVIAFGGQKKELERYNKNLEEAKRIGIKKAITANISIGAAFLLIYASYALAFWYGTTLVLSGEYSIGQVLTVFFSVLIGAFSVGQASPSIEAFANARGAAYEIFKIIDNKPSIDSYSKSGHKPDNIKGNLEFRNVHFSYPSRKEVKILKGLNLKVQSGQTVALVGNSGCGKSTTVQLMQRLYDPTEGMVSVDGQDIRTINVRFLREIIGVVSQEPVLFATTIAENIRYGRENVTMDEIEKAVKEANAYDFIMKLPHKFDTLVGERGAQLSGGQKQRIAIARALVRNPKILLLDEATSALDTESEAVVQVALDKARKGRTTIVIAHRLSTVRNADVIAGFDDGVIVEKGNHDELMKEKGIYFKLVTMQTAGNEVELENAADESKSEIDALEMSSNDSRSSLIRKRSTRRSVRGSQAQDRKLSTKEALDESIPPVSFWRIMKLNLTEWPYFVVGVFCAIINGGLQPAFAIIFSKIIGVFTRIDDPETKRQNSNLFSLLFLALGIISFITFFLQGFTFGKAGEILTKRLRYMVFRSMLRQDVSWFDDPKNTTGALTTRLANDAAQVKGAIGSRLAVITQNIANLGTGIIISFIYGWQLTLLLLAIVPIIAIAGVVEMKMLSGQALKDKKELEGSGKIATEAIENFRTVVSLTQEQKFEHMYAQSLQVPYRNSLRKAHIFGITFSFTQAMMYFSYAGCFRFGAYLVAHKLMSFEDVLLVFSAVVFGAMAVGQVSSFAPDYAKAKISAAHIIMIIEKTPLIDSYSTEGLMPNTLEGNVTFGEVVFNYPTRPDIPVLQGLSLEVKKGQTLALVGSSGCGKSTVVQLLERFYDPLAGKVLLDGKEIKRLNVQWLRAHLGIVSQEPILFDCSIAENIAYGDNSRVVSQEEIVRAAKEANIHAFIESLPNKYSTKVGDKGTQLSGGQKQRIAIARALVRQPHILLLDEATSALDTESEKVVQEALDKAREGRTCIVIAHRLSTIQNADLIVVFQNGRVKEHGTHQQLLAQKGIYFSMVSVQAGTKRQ

Take `COc1cc2c(cc1OC)CN(CCc1ccc(NC(=O)c3ccc(Cl)c4c(=O)c5cccc(OC)c5[nH]c34)cc1)CC2` [4a, 1-Chloro-N-(4-(2-(6,7-dimethoxy-1,2,3,4-tetrahydroisoquinolin-2-yl)ethyl)phenyl)-5-methoxyacridone-4-carboxamide]: the logIC50 on human Pgp is recorded as 0.58±0.04.

`COc1cc2c(cc1OC)CN(CCc1ccc(NC(=O)c3ccc(F)c4c(=O)c5cccc(OC)c5[nH]c34)cc1)CC2` [4b, N-(4-(2-(6,7-dimethoxy-1,2,3,4-tetrahydroisoquinolin-2-yl)ethyl)phenyl)-1-fluoro-5-methoxyacridone-4-carboxamide]: the logIC50 at human Pgp was 0.24±0.04. Besides, the “IC50 times higher than 1” value against human Pgp (human, pH 7.4) was “about 4 times”.

On human Pgp, `COc1cc2c(cc1OC)CN(CCc1ccc(NC(=O)c3ccc([N+](=O)[O-])c4c(=O)c5cccc(OC)c5[nH]c34)cc1)CC2` [4c, N-(4-(2-(6,7-dimethoxy-1,2,3,4-tetrahydroisoquinolin-2-yl)ethyl)phenyl)-5-methoxy-1-nitroacridone-4-carboxamide] came in with a logIC50 of 0.21±0.07.

For the compound `COc1cc2c(cc1OC)CN(CCc1ccc(NC(=O)c3cc(Cl)cc4c(=O)c5cccc(OC)c5[nH]c34)cc1)CC2` [4d, 2-Chloro-N-(4-(2-(6,7-dimethoxy-1,2,3,4-tetrahydroisoquinolin-2-yl)ethyl)phenyl)-5-methoxyacridone-4-carboxamide], the logIC50 on human Pgp is reported as 0.14±0.08.

With `COc1cc2c(cc1OC)CN(CCc1ccc(NC(=O)c3cc(F)cc4c(=O)c5cccc(OC)c5[nH]c34)cc1)CC2` [4e, N-(4-(2-(6,7-dimethoxy-1,2,3,4-tetrahydroisoquinolin-2-yl)ethyl)phenyl)-2-fluoro-5-methoxyacridone-4-carboxamide], the logIC50 on human Pgp was −0.21±0.08.

`COc1cc2c(cc1OC)CN(CCc1ccc(NC(=O)c3ccc([18F])c4c(=O)c5cccc(OC)c5[nH]c34)cc1)CC2` [[^18F]4b, 1-[^18F]fluoroelacridar]: the “brain activity uptake increase after unlabelled 1 (group 2 vs group 1)” value in the data set with Pgp/BCRP at the BBB [1] is on record as 9.5 times. Also, the “total radioactivity in brain in the form of unchanged tracer” value in data set [2] (rat brain extracts, 40 min after injection, HPLC) was more than 90%. The “total radioactivity in the form of unchanged tracer, HPLC of SPE fraction 3” value in data set [2] (rat plasma, 40 min sample) came to 72±27%. Moreover, the “protein-bound in rat plasma” value in data set [3] was 98.0±1.7%.

With `COc1cc2c(cc1OC)CN(CCc1ccc(NC(=O)c3cccc4c(=O)c5cccc(OC)c5[nH]c34)cc1)CC2` [compound 1, elacridar], in the data set with Pgp/BCRP at the BBB [4], the “dose at which brain uptake of [11C]1 started to increase” value was “greater than 0.1 mg/kg” and the “half-maximum effect dose for increase of [11C]1 brain uptake” value is reported as 1.55 mg/kg. In addition, on human Pgp (human, pH 7.4), the “Maximal inhibitory effect (%)” value is given as 100%. In the data set with Pgp, the “stimulation of ATPase activity” value is given as “does not stimulate”.

In the case of `COc1cc2c(cc1OC)CN(CCc1ccc(NC(=O)c3cc(OC)c(OC)cc3NC(=O)c3cnc4ccccc4c3)cc1)CC2` [tariquidar], the BCRP transport result in the data set on human BCRP is recorded as “avid substrate of BCRP”.
